Screening data (PubChem)
In the library only some 3.1% were active in any assay of this set; here they are far more common.
HCV NS3 hel inh: HCV NS3 helicase inhibition. NS3 helicase DNA unwinding, Cy5 molecular beacon fluorescence. inhibition, % at 10.9 µM. hit rate 0.56% among 290,000. AID 1800;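 active = inhibition above the mean of all tested compounds plus 3 SD, set per campaign, cut at about 35% in these data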
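Measured by: Cy5 fluorescence, 0 and 60 min reads / Assay system: NS3 helicase fragment of HCV / Control set: low DMSO, high thioflavine S at 110 µM / Times: 1 h reaction at 25 °C, ATP-initiated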
PHOSPHO1 block: blocks human PHOSPHO1 phosphatase activity | recombinant PHOSPHO1, absorbance phosphatase assay | inhibition, % at 13.3 µM | hit rate 1.1% among 290,000 | AID 1565; in the data active = inhibition above about 60%
Target sequence (Q8TCT1 whole entry, looked up): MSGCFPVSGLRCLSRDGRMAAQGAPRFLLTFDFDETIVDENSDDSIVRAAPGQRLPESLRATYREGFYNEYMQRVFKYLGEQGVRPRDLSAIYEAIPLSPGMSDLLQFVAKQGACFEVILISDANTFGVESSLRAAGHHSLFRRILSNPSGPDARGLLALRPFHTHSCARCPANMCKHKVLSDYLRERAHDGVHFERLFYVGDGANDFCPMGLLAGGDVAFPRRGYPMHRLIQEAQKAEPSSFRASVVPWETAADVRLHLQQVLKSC
UBC9 SUMO inh: inhibitors of human SUMOylation (UBC9); P63279; HTRF SUMOylation assay, SAE1/SAE2 + UBC9, in vitro; inhibition, % at 35 µM; hit rate 0.36% among 290,000; in the data active = inhibition above about 50%, passing the limit was not always enough
Target sequence (P63279 whole entry, looked up): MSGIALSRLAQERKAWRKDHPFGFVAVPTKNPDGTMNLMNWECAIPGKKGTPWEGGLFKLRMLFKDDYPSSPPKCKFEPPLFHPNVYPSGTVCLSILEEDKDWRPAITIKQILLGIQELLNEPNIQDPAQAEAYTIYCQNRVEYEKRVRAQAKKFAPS
IMP-1 inhibitor: blocks Pseudomonas aeruginosa IMP-1 metallo-beta-lactamase. inhibition, % at 5.6 µM. AID 1556. purified IMP-1, nitrocefin hydrolysis, epi-absorbance fluorescence. hit rate 0.45% among 290,000;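 active = inhibition above the mean plus 3 SD of all compounds in the same screening run, cut at about 4.5% in these data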
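System: Purified IMP-1 | Read-out basis: Percent enzyme inhibition | Controls: IMP-1 with DMSO as 0%, enzyme-free DMSO as 100% | Replicates: One well per compound | Doses: 5.6 µM nominal single concentration | Detection: Epi-absorbance fluorescence, 480 nm excitation, 530 nm emission | Incubation: 25 °C, 15 min preincubation, 25 min reaction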
VIM-2 inh: blocks Pseudomonas aeruginosa VIM-2 metallo-beta-lactamase | purified VIM-2, nitrocefin hydrolysis, epi-absorbance fluorescence | inhibition, % at 5.6 µM | hit rate 0.89% among 290,000 | AID 1527;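 active = inhibition above the mean of all tested compounds plus 3 SD, cutoff set per screening run, cut at about 7.5% in these data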;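 also: red hydrolysis product quenches plate fluorescence so inhibitors raise well fluorescence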
HCV core dimer: HCV core protein dimerization inhibition; TR-FRET GST/Flag-core106 dimerization, 1536-well; inhibition, % at 5 µM; hit rate 0.33% among 300,000; AID 1899;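 active = inhibition above the mean of all tested compounds plus 3 SD, set per screening campaign, cut at about 45% in these data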
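Assay system: GST-tagged and Flag-tagged HCV core protein residues 1-106 / Times: compound-protein-antibody incubation 4 h at 22.5 °C / Signal: time-resolved FRET, ex 340 nm, em 617 and 671 nm / Evaluation: % inhibition based on acceptor/donor emission ratio / Benchmarks: wells lacking GST-core106 and wells with excess unlabelled core106 / Repeats: singlicate, one well per compound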
Each line names hits and unclear results; the compound was inactive in the other large screens.

Cc1cccc(NC(=S)NCC(c2cccnc2)N(C)C)c1 (stereo unspecified)	none
CC(C)(C)C(=O)NC(=C(Cl)Cl)P(=O)(O)O	VIM-2 inh 10.3
COc1ccc(C2/C(=C(/O)c3ccc4c(c3)CC(C)O4)C(=O)C(=O)N2CCN2CCOCC2)cc1OC (stereo unspecified)	none (no result: PHOSPHO1 block, HCV core dimer)
CCC(C)(C)n1nnnc1C(c1ccc(O)c(OC)c1)N1CCN(c2nc3ccccc3s2)CC1 (stereo unspecified)	PHOSPHO1 block 67.5
CCn1c(Cn2nnc(-c3ccccc3)n2)nnc1SCC(=O)Nc1ccc(N(C)C)cc1	PHOSPHO1 block 78
OCCC1CN(Cc2nc(-c3ccccc3)cs2)CCN1C1CCCC1 (stereo unspecified)	PHOSPHO1 block 64
Cc1cccc(-n2c(CNC(=O)c3cccc([N+](=O)[O-])c3C)n[nH]c2=S)c1	VIM-2 inh 8.8
CCOc1ccc(NC(=O)CN2C(=O)CSC2=O)cc1	none
CC[C@H](C)[C@@H](CN[C@H](C)CNC)NCCC(c1ccccc1)c1ccccc1	none
COC(=O)Cc1c(C)nc2nc(NCc3ccc(Cl)cc3)[nH]n2c1=O	PHOSPHO1 block 80
Cc1ccc2c(c1)c1ccc3c(c1n2C)C(=O)C=CC3=O	VIM-2 inh 12 (no result: HCV core dimer)
CN(C)c1ccc(C(c2nnnn2C(C)(C)C)N2CCN(C(=O)c3ccco3)CC2)cc1 (stereo unspecified)	PHOSPHO1 block 88
COC(=O)c1ccccc1C(=O)c1ccc2c(c1)NC(=O)CO2	none
C=CCNC(=S)NNC(=O)c1cccn(Cc2ccc(Cl)c(Cl)c2)c1=O	PHOSPHO1 block 78.5
CCOc1ccc(/C=C2\SC(=O)N(c3ccc(O)cc3)C2=O)cc1OC	none
CCOc1ccc(CNC(=O)CCC(=O)N2Cc3ccccc3Oc3ncccc32)cc1	none
COc1ccc(C(c2nnnn2C(C)(C)C)N2CCN(c3nc4ccccc4s3)CC2)cc1 (stereo unspecified)	none (no result: HCV core dimer)
COc1cccc(-n2cn[nH]c2=S)c1	none
O=C(Cc1ccc(S(=O)(=O)N2CCCC2)s1)Nc1nc2c(s1)CCCC2	PHOSPHO1 block 61
O=C(Cc1ccc(O)cc1)N/N=C/c1cccnc1	none (no result: HCV core dimer)
C=C(C)C1CC=C(C)/C(=N/NC(=O)CCC(=O)Nc2ccccc2Cl)C1 (stereo unspecified)	none
Cc1cc(C2C(=O)CC(=O)CC2c2ccccc2)on1 (stereo unspecified)	IMP-1 inhibitor 7.7
CCNC(=S)NNC(=O)c1cccnc1	none
CC(C)=CCc1c(O)cc2oc3c(CC=C(C)C)c(O)c(O)c(CC=C(C)C)c3c(=O)c2c1O	UBC9 SUMO inh 50, HCV core dimer 58 (no result: HCV NS3 hel inh, IMP-1 inhibitor, VIM-2 inh)
Cc1ccc(-n2c(Cc3cccn3C)nnc2SCC(=O)NCc2ccco2)cc1	PHOSPHO1 block 78
COc1ccc(-n2c(N)c(C(=O)NCc3ccco3)sc2=S)cc1	none
CCCn1c2ccccc2c2nnc(SC(CC)C(=O)Nc3sc4c(c3C#N)CCCC4)nc21 (stereo unspecified)	PHOSPHO1 block 61
COc1ccc(-n2c(CN3CCOCC3)nc3ccc([N+](=O)[O-])cc3c2=O)c(OC)c1	HCV core dimer 65.0
CC(C)c1cc(C(=O)NCCc2ccccc2)no1	none
CN(C)c1ccc(/C=C/C(=O)c2cccnc2)cc1	PHOSPHO1 block 60, IMP-1 inhibitor 7.8
O=C(CSc1nnc2c(n1)[nH]c1ccccc12)Nc1cccc(S(=O)(=O)N2CCOCC2)c1	none
COc1ccc(C2/C(=C(\O)c3ccc4c(c3)OCCO4)C(=O)C(=O)N2CCCn2ccnc2)cc1 (stereo unspecified)	none
Fc1ccc(-n2c(-c3ccc4ccccc4n3)n[nH]c2=S)cc1	PHOSPHO1 block 60
CCOC(=O)c1ccccc1NC(=O)c1ccc2nccnc2c1	HCV core dimer 53.6
OC(Cn1cnnc1)c1ccccc1 (stereo unspecified)	none
CCC(Oc1ccccc1)C(=O)NCCCN1CCOCC1 (stereo unspecified)	none
CC1CCc2c(c3ccccc3n2C(=O)CCl)C1 (stereo unspecified)	none
Cc1cc(C)c2c(n1)nn1c(NCCOCCO)cc(C)nc21	none
COc1ccc(/C=C/C(=O)NC(=S)NNC(=O)Cc2cccs2)cc1	PHOSPHO1 block 95.7
Cc1ccsc1CNCC(O)c1ccccc1 (stereo unspecified)	none (no result: PHOSPHO1 block)
COc1cc(OC)cc(-c2nnc(NC(=O)c3ccc4c(c3)OCCO4)o2)c1	PHOSPHO1 block 63
O=C(CCC(=O)c1cccs1)c1cccs1	IMP-1 inhibitor 4.6
CN(C)c1ccc(/C=C/c2ccncc2)cc1	IMP-1 inhibitor 6.3 (no result: HCV core dimer)
O=C(Cn1cc([N+](=O)[O-])cn1)N1CCCc2ccccc21	PHOSPHO1 block 63.7
Cc1cccc(NC(=S)NNC(=O)c2sccc2C)c1	PHOSPHO1 block 80
CC(C)OCCCNC(=O)C1CCN(S(=O)(=O)c2ccc3nc4c(c(C(=O)O)c3c2)CCCCC4)CC1	none
Cc1ccccc1N1CC(C(=O)Nc2nnc(SCC(=O)Nc3nccs3)s2)CC1=O (stereo unspecified)	none
Cc1cccc2cc3c(nc12)SC(=NCC1CCCO1)N(Cc1ccco1)C3 (stereo unspecified)	PHOSPHO1 block 73.5, HCV core dimer 78.6
Cn1nc(-c2ccc(C(=O)N3CCN(Cc4ccccc4)CC3)cc2)c2ccccc2c1=O	VIM-2 inh 11
COC(C(=O)Nc1cccc([N+](=O)[O-])c1)c1ccccc1 (stereo unspecified)	none
CN(C)C1=NCCN1CCc1ccc(F)cc1	none (no result: HCV NS3 hel inh, PHOSPHO1 block, UBC9 SUMO inh, IMP-1 inhibitor, VIM-2 inh)
O=C(O)/C=C/c1cn(-c2ccccc2)nc1-c1cc2ccccc2o1	UBC9 SUMO inh 51
O=C(COc1cc(F)ccc1[N+](=O)[O-])NCCCc1ccccc1	none
COc1ccc(Cl)cc1NC(=O)C1CCN(C(=O)C2CC(=O)N(c3ccc(C)cc3)C2)CC1 (stereo unspecified)	none
Cc1nn(-c2ccc(Cl)cc2)c(Cl)c1/C=N/NC(=O)c1ccc(NS(=O)(=O)c2cccs2)cc1	HCV core dimer 54.2 (no result: HCV NS3 hel inh, PHOSPHO1 block, UBC9 SUMO inh, IMP-1 inhibitor, VIM-2 inh)
O=C(N/N=C/c1ccc([N+](=O)[O-])o1)c1cn(-c2ccccc2)nc1-c1ccccc1	none
COc1ccc(-c2ccnc3c(C#N)cnn23)cc1	UBC9 SUMO inh inconclusive
Fc1ccc(-c2ccnc3nc(N4CCOCC4)nn23)cc1	UBC9 SUMO inh 52
O=C(Nc1ccc2c(c1)CCC2)c1cc(=O)[nH]c2ccccc12	none
CCc1nnc(NC(=O)CN2C(=O)c3ccccc3C2=O)s1	PHOSPHO1 block 74.0
COc1ccc(C2=NN(C(=O)c3cccs3)C(c3ccccc3O)C2)cc1 (stereo unspecified)	UBC9 SUMO inh 56
Cc1cccc(-n2cnc3c(c2=O)c2nc4ccccc4nc2n3Cc2ccco2)c1	HCV core dimer 59.9 (no result: HCV NS3 hel inh, IMP-1 inhibitor, VIM-2 inh)
